Active and inactive are the calls of the source. No cut-off for these calls is given here.
Experiments:
[1] = Selectivity index, ratio of IC50 for human RPE-1 cells to IC50 for human Kelly cells
Method in brief: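 Selectivity index is IC50 in nonmalignant RPE-1 divided by IC50 in the cancer line (Kelly or SH-SY5Y). The index was calculated in each individual experiment and then averaged.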

[2] = Cytotoxicity against human RPE-1 cells assessed as inhibition of cell viability incubated for 72 hrs by MTT assay; assay type: toxicity, cell-based; settings: RPE-1 cells (TERT-RPE1)
Method in brief: (§1)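 MTT assay. Cells were seeded and, after 24 h, treated for 72 h with graded concentrations: 0–400, 0–50 or 0–100 μM depending on compound, with aprepitant at 0–100 μM. Media were DMEM for SH-SY5Y, DMEM/F12 for RPE-1 and RPMI for Kelly, each with 10% FBS, at 37 °C and 5% CO2.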

Kelly [3] = test: Induction of cell cycle arrest at G2/M phase in human Kelly cells at 15 uM incubated for 48 hrs by flow cytometry; assay type: functional, cell-based
Method in brief: (§2)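 For cell cycle analysis, Kelly cells were treated 48 h with analogs at 20 or 40 μM or aprepitant at 15 μM. Cells were then harvested, fixed and stained with PI/RNase. G0/G1, S and G2/M fractions were measured by flow cytometry; mean ± SEM, n = 3 independent experiments.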

Kelly [4] = test: Induction of cell cycle arrest at S phase in human Kelly cells at 15 uM incubated for 48 hrs by flow cytometry; assay type: functional, cell-based; method in brief: as §2
[5] = Cytotoxicity against human Kelly cells assessed as inhibition of cell viability incubated for 72 hrs by MTT assay; assay type: functional, cell-based; method in brief: as §1
SH-SY5Y = test: Cytotoxicity against human SH-SY5Y cells assessed as inhibition of cell viability incubated for 72 hrs by MTT assay; assay type: functional, cell-based; method in brief: as §1

SMILES | Ratio IC50 [1] | IC50 at 72 h [2] | Activity (Kelly [3]) | Activity (Kelly [4]) | IC50 [5] | IC50 (SH-SY5Y)
C[C@@H](O[C@H]1OCCN(Cc2n[nH]c(=O)[nH]2)[C@H]1c1ccc(F)cc1)c1cc(C(F)(F)F)cc(C(F)(F)F)c1 [APREPITANT] | 11.7 | 176 µM | inactive | Active | 15.1 µM | –
C[C@@H](O[C@H]1O[C@H](CO)[C@@H](O)[C@H](N=[N+]=[N-])[C@H]1OCc1ccc(F)cc1)c1cc(C(F)(F)F)cc(C(F)(F)F)c1 | – | – | – | – | 88.4 µM | –
C[C@@H](O[C@@H]1O[C@H](CO)[C@@H](O)[C@H](N=[N+]=[N-])[C@H]1OCc1ccc(F)cc1)c1cc(C(F)(F)F)cc(C(F)(F)F)c1 | – | – | – | – | 16.8 µM | –
C[C@@H](O[C@H]1O[C@H](CO)[C@@H](O)[C@H](N)[C@H]1OCc1ccc(F)cc1)c1cc(C(F)(F)F)cc(C(F)(F)F)c1 | 4.3 | 146 µM | – | – | 33.6 µM | –
C[C@@H](O[C@H]1O[C@@H]2CO[C@@H](c3ccccc3)O[C@@H]2[C@H](O)[C@H]1OCc1ccc(F)cc1)c1cc(C(F)(F)F)cc(C(F)(F)F)c1 | – | – | – | – | 112 µM | 128 µM
C[C@@H](O[C@H]1O[C@@H]2CO[C@@H](c3ccccc3)O[C@H]2[C@H](N)[C@H]1OCc1ccc(F)cc1)c1cc(C(F)(F)F)cc(C(F)(F)F)c1 | 14.7 | 92.3 µM | – | – | 6.3 µM | –
C[C@@H](O[C@H]1O[C@@H]2CO[C@@H](c3ccccc3)O[C@H]2[C@H](N=[N+]=[N-])[C@H]1OCc1ccc(F)cc1)c1cc(C(F)(F)F)cc(C(F)(F)F)c1 | – | – | – | – | 234 µM | –
C[C@@H](O[C@@H]1O[C@@H]2CO[C@@H](c3ccccc3)O[C@@H]2[C@H](O)[C@H]1OCc1ccc(F)cc1)c1cc(C(F)(F)F)cc(C(F)(F)F)c1 | 4.6 | 251 µM | – | – | 48.5 µM | –
C[C@@H](O[C@@H]1O[C@@H]2CO[C@@H](c3ccccc3)O[C@H]2[C@H](N=[N+]=[N-])[C@H]1OCc1ccc(F)cc1)c1cc(C(F)(F)F)cc(C(F)(F)F)c1 | – | – | – | – | 107 µM | –

— ChEMBL document CHEMBL5537144, “Biological evaluation of carbohydrate-based aprepitant analogs for neuroblastoma treatment” (Eur J Med Chem, 2024)
